In brackets after ≈: the same amount, converted by molar mass. Activity calls are given as the source filed them. The calls are words filed in the database; no cut-off is given here.
Key:
Micrococcus luteus = assay: Antimicrobial activity against Micrococcus luteus ATCC 9343 after 20 hrs; type: functional; conditions: ATCC 9343, 20 h
In short: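 Micrococcus luteus was grown 20 h at 30 °C with shaking, then pelleted and suspended in saline at 1 × 10^5 cells/mL. It was then mixed 1:10 with Mueller Hinton broth plus compound in DMSO.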

Escherichia coli = assay: Antimicrobial activity against Escherichia coli NIH-JC2 after 20 hrs; type: functional, organism-based
In short: (§1)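 Broth microdilution. Overnight cultures (20 h, 30 °C, shaken) centrifuged and resuspended in saline at 1 × 10^5 cells/mL, diluted 1:10 into medium with sample in DMSO. C. albicans in yeast nitrogen base + 2% glucose, 30 °C. E. coli in Mueller Hinton broth, 37 °C. Growth read as A650 after 20 h. MIC reported.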

Candida albicans = assay: Antimicrobial activity against Candida albicans IFO1594 after 20 hrs; type: functional, organism-based; in short: as §1
[1] = Antiinvasive activity against mouse 26-L5 cells after 6 to 8 hrs by matrigel assay; type: functional, cell-based
In short: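 Transwell chambers with 8.0-μm polycarbonate filters coated with Matrigel/fibronectin were used. Cells were fixed in methanol and stained with H&E. Non-invaded cells were swabbed off, and cells on the lower surface were counted in five fields per well. IC50 reported.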

[2] = Selectivity index, ratio of IC50 for cytotoxicity against mouse 26-L5 cells to IC50 for antiinvasive activity against mouse 26-L5 cells; type: toxicity, cell-based; conditions: read-out: Ratio IC50
[3] = Cytotoxicity against mouse 26-L5 cells after 24 hrs by crystal violet staining assay; type: cell-based
In short: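 Colon 26-L5 cells (5 × 10^3/well) were seeded in RPMI with 1% FCS and graded compound concentrations. They were incubated 24 h at 37 °C under 5% CO2, washed with PBS and fixed in 20% formalin. Cells were stained 30 min with crystal violet, the dye was eluted in 30% acetic acid and A590 was read. IC50 reported.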

Structure (SMILES) | MIC (Micrococcus luteus) | Activity (Escherichia coli) | Activity (Candida albicans) | IC50 [1] | selectivity ratio [2] | IC50 [3]
CC[C@@H](C[C@@H](C)C[C@H](C)C[C@H](C)C(=O)O)C(=O)/C=C(\O)[C@H](C)C[C@H](C)C/C=C/[C@H](C)[C@@H](O)CC1CCC(C)(C2CCC(C)([C@@H](C)O)O2)O1 (stereo partly specified) | 6.25 µg/mL (≈ 9.2 µM) | inactive | inactive | 0.0055 µM | 73 | –
C[C@H](C/C=C/[C@H](C)[C@@H](O)CC1CCC(C)(C2CCC(C)([C@@H](C)O)O2)O1)C[C@@H](C)/C(O)=C/C(=O)[C@@H](C)C[C@@H](C)C[C@H](C)C[C@H](C)C(=O)O (stereo partly specified) | 6.25 µg/mL (≈ 9.4 µM) | inactive | inactive | 0.3 µM | 15 | 4.5 µM
